In brackets after ≈: the same amount, converted by molar mass. Where a SMILES comes first, the peptide text is derived from it. Bridges are numbered along the chain shown (N, C = ends). [ ]: non-standard residue; d: D form. Orn = NCCC[C@H](N)C(=O)O; Mpa = O=C(O)CCS
Key:
Oxytocin receptor [1] = molecular target: T1, Oxytocin receptor (Homo sapiens, UniProt P30559); assay: Displacement of [3H]oxytocin from human OTR
T1 sequence (P30559 whole entry): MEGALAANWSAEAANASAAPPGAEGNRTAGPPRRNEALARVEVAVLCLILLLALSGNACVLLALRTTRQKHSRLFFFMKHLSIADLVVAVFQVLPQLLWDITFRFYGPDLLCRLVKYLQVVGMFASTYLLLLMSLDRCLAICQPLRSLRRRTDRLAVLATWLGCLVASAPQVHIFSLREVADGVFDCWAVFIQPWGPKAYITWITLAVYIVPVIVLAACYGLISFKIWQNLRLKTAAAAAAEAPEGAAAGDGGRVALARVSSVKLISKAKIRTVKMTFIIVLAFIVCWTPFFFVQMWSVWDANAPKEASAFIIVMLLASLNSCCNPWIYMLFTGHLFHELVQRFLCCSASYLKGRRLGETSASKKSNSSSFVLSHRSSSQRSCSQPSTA

[2] = Clearance in rat; assay type: ADME, organism-based; conditions: in vivo
In short: (§1)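 Rat pharmacokinetics, n = 4; dosed at 5 mg/kg in 5% DMSO/95% PEG400. AUC in ng·h mL⁻¹, clearance in mL min⁻¹ kg⁻¹, half-life in h.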

[3] = Oral bioavailability in rat; assay type: ADME, organism-based; conditions: in vivo
[4] = Clearance in dog; assay type: ADME, organism-based, Canis lupus familiaris; conditions: in vivo
In short: (§2)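 Dog pharmacokinetics, n = 3; dosed at 0.6 mg/kg in 5% DMSO/95% PEG400. AUC reported as ng·h mL⁻¹ and clearance as mL min⁻¹ kg⁻¹.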

Canis familiaris = assay: (§3) Oral bioavailability in dog; assay type: ADME, organism-based, Canis lupus familiaris; conditions: in vivo
[5] = Lipophilicity, log D by CHI method; assay type: physicochemical; conditions: read-out: Log D
In short: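 Lipophilicity determined by an HPLC-based method.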

[6] = AUC in rat; assay type: ADME, organism-based; parameters: concentration or dose not given beside the values; conditions: plasma; in short: as §1
[7] = AUC in dog; assay type: ADME, organism-based, Canis lupus familiaris; parameters: concentration or dose not given beside the values; conditions: plasma; in short: as §2
[8] = Solubility of the compound; assay type: physicochemical
In short: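 Aqueous solubility (mg mL⁻¹) measured by precipitation followed by HPLC.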

Cytochrome P450 3A4 [9] = molecular target: T2, Cytochrome P450 3A4 (Homo sapiens, UniProt P08684); assay: Inhibition of CYP450 3A4 transfected in human microsome using PPR fluorogenic substrate; assay type: ADME, microsomes
Cytochrome P450 2D6 = Cytochrome P450 2D6 (Homo sapiens, UniProt P10635); assay: Inhibition of CYP450 2D6 transfected in human microsome using DEF fluorogenic substrate; assay type: ADME, microsomes
In short: (§4)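 Recombinant human CYP isozymes, with reaction progress followed by fluorogenic substrates; DEF and 7-benzyloxyquinoline used as CYP3A4 substrates. Compounds dissolved at 1.65 mM in DMSO/methanol and serially diluted to give IC50 (μM). A positive control run for each isozyme.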

[10] = Half life in rat; assay type: ADME, organism-based; conditions: in vivo; in short: as §1
[11] = Volume of distribution in rat; assay type: ADME, organism-based; conditions: in vivo, read-out: Vdss
[12] = Half life in dog; assay type: ADME, organism-based, Canis lupus familiaris; conditions: in vivo
[13] = Volume of distribution in dog; assay type: ADME, organism-based, Canis lupus familiaris; conditions: in vivo, read-out: Vdss
[14] = as §3; assay type: ADME, organism-based, Canis lupus familiaris; conditions: in vivo
Oxytocin receptor [15] = molecular target: T1, Oxytocin receptor; assay: Antagonist activity against human OTR expressed in CHO cells measured as calcium influx by FLIPR assay; assay type: functional, cell-based
Vasopressin V1a receptor = Vasopressin V1a receptor (Homo sapiens, UniProt P37288); assay: Displacement of vasopressin from human V1aR
Vasopressin V1b receptor = molecular target: T3, Vasopressin V1b receptor (Homo sapiens, UniProt P47901); assay: Displacement of vasopressin from human V1bR
T3 sequence (P47901 whole entry): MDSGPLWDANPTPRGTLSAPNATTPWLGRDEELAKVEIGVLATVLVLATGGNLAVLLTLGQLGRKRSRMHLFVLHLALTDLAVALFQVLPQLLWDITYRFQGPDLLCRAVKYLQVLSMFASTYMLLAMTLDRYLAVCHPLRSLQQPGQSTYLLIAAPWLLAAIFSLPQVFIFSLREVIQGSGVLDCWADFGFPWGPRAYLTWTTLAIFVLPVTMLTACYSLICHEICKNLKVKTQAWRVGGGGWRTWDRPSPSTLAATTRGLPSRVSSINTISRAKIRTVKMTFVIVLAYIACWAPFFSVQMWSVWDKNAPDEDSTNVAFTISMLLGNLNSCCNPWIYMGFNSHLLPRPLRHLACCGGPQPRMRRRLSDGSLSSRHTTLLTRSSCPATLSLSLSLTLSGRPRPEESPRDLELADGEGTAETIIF

Vasopressin V2 receptor = Vasopressin V2 receptor (Homo sapiens, UniProt P30518); assay: Displacement of vasopressin from human V2R
Rattus norvegicus = assay: Reduction in oxytocin-induced uterine contraction in iv dosed anaesthetized rat; assay type: functional, organism-based; conditions: for IC50: Rattus norvegicus
In short: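 Anaesthetized rats; uterine contractions elicited by iv oxytocin at a standard dose of 0.3 ug/kg. Test compound then given iv in rising doses (0.1, 0.3, 1 mg/kg) and the fall in contractility recorded. Plasma IC50 taken as the plasma concentration giving 50% inhibition of the response to the standard oxytocin dose.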

Oxytocin receptor [16] = molecular target: T4, Oxytocin receptor (Rattus norvegicus, UniProt P70536); assay: Displacement of [3H]oxytocin from rat OTR
T4 sequence (P70536 whole entry): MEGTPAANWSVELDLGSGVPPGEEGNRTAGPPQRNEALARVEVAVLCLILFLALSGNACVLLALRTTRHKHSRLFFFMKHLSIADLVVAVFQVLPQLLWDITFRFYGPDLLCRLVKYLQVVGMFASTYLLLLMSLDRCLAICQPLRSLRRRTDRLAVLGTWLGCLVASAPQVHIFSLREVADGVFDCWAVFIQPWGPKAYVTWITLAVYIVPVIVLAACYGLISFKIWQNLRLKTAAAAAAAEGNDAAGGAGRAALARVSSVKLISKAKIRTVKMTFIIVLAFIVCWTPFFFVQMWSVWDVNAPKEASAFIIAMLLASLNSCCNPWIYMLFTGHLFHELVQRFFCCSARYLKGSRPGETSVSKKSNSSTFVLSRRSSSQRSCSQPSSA

Oxytocin receptor [17] = molecular target: T1, Oxytocin receptor; assay: […] activity at human OTR expressed in CHO cells assessed as inhibition of oxytocin-induced calcium mobilization by FLIPR assay; assay type: functional, cell-based
Cytochrome P450 1A2 = molecular target: T5, Cytochrome P450 1A2 (Homo sapiens, UniProt P05177); assay: Inhibition of CYP450 1A2 transfected in human microsome; assay type: ADME; in short: as §4
T5 sequence (P05177 whole entry): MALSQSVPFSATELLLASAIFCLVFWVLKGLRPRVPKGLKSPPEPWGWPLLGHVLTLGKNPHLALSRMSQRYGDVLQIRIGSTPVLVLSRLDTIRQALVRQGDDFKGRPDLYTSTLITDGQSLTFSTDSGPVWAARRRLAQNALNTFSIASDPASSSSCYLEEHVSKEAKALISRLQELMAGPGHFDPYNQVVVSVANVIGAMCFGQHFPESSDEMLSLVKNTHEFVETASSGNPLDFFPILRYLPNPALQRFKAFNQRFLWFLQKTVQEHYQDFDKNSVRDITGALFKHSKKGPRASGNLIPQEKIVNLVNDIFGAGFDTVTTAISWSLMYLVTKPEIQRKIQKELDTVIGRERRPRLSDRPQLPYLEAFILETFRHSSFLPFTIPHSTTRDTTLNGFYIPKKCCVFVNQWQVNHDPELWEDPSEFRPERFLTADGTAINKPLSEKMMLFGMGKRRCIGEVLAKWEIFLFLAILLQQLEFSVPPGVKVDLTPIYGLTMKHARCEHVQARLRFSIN

Cytochrome P450 2C9 = Cytochrome P450 2C9 (Homo sapiens, UniProt P11712); assay: Inhibition of CYP450 2C9 transfected in human microsome; assay type: ADME; in short: as §4
Cytochrome P450 2C19 = Cytochrome P450 2C19 (Homo sapiens, UniProt P33261); assay: Inhibition of CYP450 2C19 transfected in human microsome; assay type: ADME; in short: as §4
Cytochrome P450 3A4 [18] = molecular target: T2, Cytochrome P450 3A4; assay: Inhibition of CYP450 3A4 transfected in human microsome using DEF fluorogenic substrate; assay type: ADME, microsomes; in short: as §4

T2 sequence (P08684 whole entry): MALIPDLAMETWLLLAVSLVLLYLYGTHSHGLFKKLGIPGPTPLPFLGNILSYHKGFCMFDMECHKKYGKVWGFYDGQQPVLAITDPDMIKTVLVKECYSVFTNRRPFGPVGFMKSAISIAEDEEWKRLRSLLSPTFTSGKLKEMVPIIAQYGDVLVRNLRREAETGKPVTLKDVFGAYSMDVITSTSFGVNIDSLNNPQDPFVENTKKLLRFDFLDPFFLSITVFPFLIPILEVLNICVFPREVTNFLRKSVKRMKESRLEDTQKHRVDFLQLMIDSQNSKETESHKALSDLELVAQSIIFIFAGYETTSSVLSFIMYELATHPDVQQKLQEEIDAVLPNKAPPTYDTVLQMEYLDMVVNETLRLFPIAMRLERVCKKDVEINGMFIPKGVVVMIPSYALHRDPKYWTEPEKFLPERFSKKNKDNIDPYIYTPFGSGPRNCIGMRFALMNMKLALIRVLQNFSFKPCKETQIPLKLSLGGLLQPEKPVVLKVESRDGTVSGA
Chain of Cytochrome P450 2D6 (P10635 whole entry): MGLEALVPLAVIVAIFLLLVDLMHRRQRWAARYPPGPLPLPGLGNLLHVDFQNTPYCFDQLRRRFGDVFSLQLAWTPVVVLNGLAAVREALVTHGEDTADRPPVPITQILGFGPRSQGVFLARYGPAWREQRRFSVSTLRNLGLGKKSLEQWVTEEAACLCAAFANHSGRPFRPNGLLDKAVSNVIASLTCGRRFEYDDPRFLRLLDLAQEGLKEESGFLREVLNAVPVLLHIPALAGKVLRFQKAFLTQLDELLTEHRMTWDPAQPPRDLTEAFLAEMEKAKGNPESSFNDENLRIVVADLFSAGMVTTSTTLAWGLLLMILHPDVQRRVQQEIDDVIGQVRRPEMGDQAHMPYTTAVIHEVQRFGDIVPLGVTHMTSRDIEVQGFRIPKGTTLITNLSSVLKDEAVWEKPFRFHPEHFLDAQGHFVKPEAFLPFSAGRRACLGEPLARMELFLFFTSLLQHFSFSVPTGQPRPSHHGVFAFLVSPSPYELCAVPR
Chain of Vasopressin V1a receptor (P37288 whole entry): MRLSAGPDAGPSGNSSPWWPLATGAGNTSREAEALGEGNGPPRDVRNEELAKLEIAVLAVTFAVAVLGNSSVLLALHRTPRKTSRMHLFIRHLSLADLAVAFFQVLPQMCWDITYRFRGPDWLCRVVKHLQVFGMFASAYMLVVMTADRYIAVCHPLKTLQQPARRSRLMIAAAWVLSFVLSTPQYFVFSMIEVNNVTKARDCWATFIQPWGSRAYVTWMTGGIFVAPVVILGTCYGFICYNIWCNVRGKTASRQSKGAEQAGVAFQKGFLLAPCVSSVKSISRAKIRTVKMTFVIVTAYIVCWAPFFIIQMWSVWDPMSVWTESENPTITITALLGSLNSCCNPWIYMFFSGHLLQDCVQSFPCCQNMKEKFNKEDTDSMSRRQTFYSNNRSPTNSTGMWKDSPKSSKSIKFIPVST
Chain of Cytochrome P450 2C19 (P33261 whole entry): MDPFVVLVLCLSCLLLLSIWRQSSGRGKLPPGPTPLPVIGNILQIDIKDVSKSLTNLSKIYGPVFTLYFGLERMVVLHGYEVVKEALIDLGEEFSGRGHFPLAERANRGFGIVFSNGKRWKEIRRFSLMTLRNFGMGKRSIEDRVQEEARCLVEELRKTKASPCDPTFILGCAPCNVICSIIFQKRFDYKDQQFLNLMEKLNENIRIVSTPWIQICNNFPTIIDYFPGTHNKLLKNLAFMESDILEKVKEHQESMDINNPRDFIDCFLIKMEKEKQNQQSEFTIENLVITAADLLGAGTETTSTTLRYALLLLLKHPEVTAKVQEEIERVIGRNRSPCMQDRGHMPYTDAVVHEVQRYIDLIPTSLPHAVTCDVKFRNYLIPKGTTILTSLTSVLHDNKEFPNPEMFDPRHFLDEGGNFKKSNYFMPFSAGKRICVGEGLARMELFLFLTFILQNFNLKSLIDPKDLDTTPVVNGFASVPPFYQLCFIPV
Chain of Cytochrome P450 2C9 (P11712 whole entry): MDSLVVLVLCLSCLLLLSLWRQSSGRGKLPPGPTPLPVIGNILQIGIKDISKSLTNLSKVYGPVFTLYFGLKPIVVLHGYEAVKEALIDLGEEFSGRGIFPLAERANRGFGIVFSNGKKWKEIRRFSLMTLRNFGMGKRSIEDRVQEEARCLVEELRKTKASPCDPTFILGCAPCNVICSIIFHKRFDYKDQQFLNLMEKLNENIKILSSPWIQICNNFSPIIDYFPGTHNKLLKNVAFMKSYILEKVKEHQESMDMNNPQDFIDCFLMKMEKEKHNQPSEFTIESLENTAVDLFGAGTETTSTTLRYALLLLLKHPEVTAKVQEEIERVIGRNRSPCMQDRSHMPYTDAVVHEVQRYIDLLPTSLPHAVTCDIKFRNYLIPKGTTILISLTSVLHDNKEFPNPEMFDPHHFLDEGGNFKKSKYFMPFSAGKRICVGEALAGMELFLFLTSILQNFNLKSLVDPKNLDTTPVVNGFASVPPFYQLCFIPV
Chain of Vasopressin V2 receptor (P30518 whole entry): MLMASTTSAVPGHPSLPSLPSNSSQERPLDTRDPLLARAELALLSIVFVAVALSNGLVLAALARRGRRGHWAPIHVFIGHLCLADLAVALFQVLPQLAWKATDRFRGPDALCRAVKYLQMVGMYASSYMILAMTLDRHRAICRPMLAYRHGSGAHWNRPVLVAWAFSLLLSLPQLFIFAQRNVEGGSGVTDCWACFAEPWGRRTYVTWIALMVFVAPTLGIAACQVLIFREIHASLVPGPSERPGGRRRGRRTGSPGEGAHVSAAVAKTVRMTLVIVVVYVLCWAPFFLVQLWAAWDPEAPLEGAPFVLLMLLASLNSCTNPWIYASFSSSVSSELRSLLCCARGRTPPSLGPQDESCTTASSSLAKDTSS

SMILES | Ki (Oxytocin receptor [1]) [nM] | clearance [2] [mL/min/kg] | bioavailability [3] [%] | clearance [4] [mL/min/kg] | chromatographic logD [5] | AUC [7] [ng·h/mL] | solubility [8] [µg/mL] | IC50 (Cytochrome P450 3A4 [9]) [nM] | IC50 (Cytochrome P450 2D6) [nM] | half-life [10] [h] | Vd [11] [L/kg] | half-life [12] [h] | Vd [13] [L/kg] | bioavailability [14] [%] | Ki (Oxytocin receptor [15]) [nM] | Ki (Vasopressin V1a receptor) [nM] | Ki (Vasopressin V1b receptor) [nM] | Ki (Vasopressin V2 receptor) [nM] | Activity (Rattus norvegicus) [mg/kg] | Ki (Oxytocin receptor [16]) [nM] | also measured
CC(C)C[C@@H]1C(=O)N[C@H](C2Cc3ccccc3C2)C(=O)N1[C@@H](C(=O)NC(C)C)c1ccc(F)cc1F | 1.26 | 36 | 46 | 11 | 3.4 | 174 | 8 (≈ 16.1 µM) |  |  |  |  |  |  |  |  |  |  |  |  |  | F (Canis familiaris): 13%; AUC [6]: 2880 ng·h/mL
CC(C)C[C@@H]1C(=O)N[C@H](C2Cc3ccccc3C2)C(=O)N1[C@@H](C(=O)N(C)C)c1ccc(F)cc1F | 0.631 | 15 | 53 | 7 | 3.3 | 770 | 83 (≈ 172 µM) | 62000 | > 100000 | 1.1 | 1.2 | 2.1 | 1.1 | 51 | 1.58 | > 6310 | > 6310 | 316 | 0.22 | 10 | IC50 (Rattus norvegicus): 227 nM; IC50 (Oxytocin receptor [17]): 3.7 nM; IC50 (Cytochrome P450 1A2): 64000 nM; IC50 (Cytochrome P450 2C9): 49000 nM; IC50 (Cytochrome P450 2C19): > 100000 nM; IC50 (Cytochrome P450 3A4 [18]): 89000 nM
CC(C)C[C@@H]1C(=O)N[C@H](C2Cc3ccccc3C2)C(=O)N1[C@@H](C(=O)NC(C)C)c1ccc2occc2c1 | 1 | 9 | 68 | 6 |  |  |  | 4300 | 62000 | 2 | 1.4 | 2.4 | 0.9 | 95 | 3.98 | > 6310 | > 6310 | 5010 | 5.4 | 63.1 | IC50 (Cytochrome P450 1A2): 73000 nM; IC50 (Cytochrome P450 2C9): 3500 nM; IC50 (Cytochrome P450 2C19): > 100000 nM; IC50 (Cytochrome P450 3A4 [18]): 2500 nM
CCOc1ccc(C[C@H]2NC(=O)CCSSC[C@@H](C(=O)N3CCC[C@H]3C(=O)N[C@@H](CCCN)C(=O)NCC(N)=O)NC(=O)[C@H](CC(N)=O)NC(=O)[C@H]([C@@H](C)O)NC(=O)[C@H]([C@@H](C)CC)NC2=O)cc1 [ATOSIBAN] ([Mpa][dY](Et)ITNCP[Orn]G-NH2; disulfide 1-6) | 39.8 |  |  |  |  |  |  |  |  |  |  |  |  |  |  |  |  |  | 0.63 | 39.8 | IC50 (Rattus norvegicus): 186 nM
